Reference: ChEMBL document CHEMBL4834437, “Improvement of Oral Bioavailability of Pyrazolo-Pyridone Inhibitors of the Interaction of DCN1/2 and UBE2M” (J Med Chem, 2021)

Experiments:
[1] = Toxicity in C57BL/6 mouse assessed as adverse effect at 15 mg/kg, iv administered as single dose measured after 48 hrs; type: organism-based; settings: in vivo
How it was run: (§1)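 Mice were watched for adverse reactions for 48 h after a single iv (15 mg/kg) or oral (50 mg/kg) dose. Vehicle was EtOH/PG/PEG/PBS (10/10/40/39, pH 7.4) with 1% (w/v) […]-β-cyclodextrin.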

[2] = mouse, in vivo, po, 50 mg/kg, 24 h
[3] = Toxicity in C57BL/6 mouse assessed as adverse effect at 50 mg/kg, po administered as single dose measured after 48 hrs; type: organism-based; settings: in vivo; how it was run: as §1
[4] = Oral bioavailability in C57BL/6 mouse at 50 mg/kg administered as single dose measured up to 24 hrs by LC/MS analysis; type: ADME, organism-based; settings: in vivo
How it was run: (§2)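 Single dose given to mice either intravenously at 15 mg/kg or orally at 50 mg/kg. Plasma drug concentration was followed over 24 h. Concentrations below LLOQ were reported as half LLOQ.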

[5] = AUC in C57BL/6 mouse at 50 mg/kg, po administered as single dose measured up to 24 hrs by LC/MS analysis; type: ADME, organism-based; set-up: route oral, dose 50 mg/kg, time <=24; settings: in vivo
How it was run: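 Plasma drug concentration followed over 24 h. Concentrations below LLOQ were entered as half LLOQ. The same formulation was used for a separate intravenous arm at 15 mg/kg.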

[6] = Toxicity in C57BL/6 mouse assessed as effect on Na/K ratio at 50 mg/kg, po administered as 10 consecutive doses measured after 48 hrs; type: organism-based; settings: in vivo
[7] = Toxicity in C57BL/6 mouse assessed as effect on ALT level at 200 mg/kg, po administered as single dose measured after 48 hrs; type: organism-based; settings: in vivo
[8] = Toxicity in C57BL/6 mouse assessed as effect on monocyte level at 50 mg/kg, po administered as 10 consecutive doses measured after 48 hrs; type: organism-based; settings: in vivo
[9] = Toxicity in C57BL/6 mouse assessed as effect on lymphocyte level at 50 mg/kg, po administered as 10 consecutive doses measured after 48 hrs; type: organism-based; settings: in vivo
[10] = Toxicity in C57BL/6 mouse assessed as effect on potassium level at 50 mg/kg, po administered as 10 consecutive doses measured after 48 hrs; type: organism-based; settings: in vivo
[11] = Toxicity in C57BL/6 mouse assessed as effect on neutrophil level at 50 mg/kg, po administered as 10 consecutive doses measured after 48 hrs; type: organism-based; settings: in vivo
[12] = Toxicity in C57BL/6 mouse assessed as effect on creatinine level at 50 mg/kg, po administered as 10 consecutive doses measured after 48 hrs; type: organism-based; settings: in vivo
[13] = Toxicity in C57BL/6 mouse assessed as effect on chloride level at 50 mg/kg, po administered as 10 consecutive doses measured after 48 hrs; type: organism-based; settings: in vivo
[14] = Toxicity in C57BL/6 mouse assessed as effect on basophil level at 50 mg/kg, po administered as 10 consecutive doses measured after 48 hrs; type: organism-based; settings: in vivo
[15] = Toxicity in C57BL/6 mouse assessed as effect on globulin level at 200 mg/kg, po administered as single dose measured after 48 hrs; type: organism-based; settings: in vivo
[16] = Toxicity in C57BL/6 mouse assessed as effect on chloride level at 200 mg/kg, po administered as single dose measured after 48 hrs; type: organism-based; settings: in vivo
[17] = Toxicity in C57BL/6 mouse assessed as effect on alkaline phosphatase level at 50 mg/kg, po administered as 10 consecutive doses measured after 48 hrs; type: organism-based; settings: in vivo
[18] = Toxicity in C57BL/6 mouse assessed as effect on glucose level at 50 mg/kg, po administered as 10 consecutive doses measured after 48 hrs; type: organism-based; settings: in vivo
[19] = Toxicity in C57BL/6 mouse assessed as effect on cholesterol level at 200 mg/kg, po administered as single dose measured after 48 hrs; type: organism-based; settings: in vivo
[20] = Toxicity in C57BL/6 mouse assessed as effect on platelet level at 50 mg/kg, po administered as 10 consecutive doses measured after 48 hrs; type: organism-based; settings: in vivo
[21] = Toxicity in C57BL/6 mouse assessed as effect on sodium level at 200 mg/kg, po administered as single dose measured after 48 hrs; type: organism-based; settings: in vivo
[22] = Toxicity in po dosed C57BL/6 mouse assessed as maximum tolerated dose administered as 10 consecutive doses measured after 48 hrs; type: organism-based; settings: in vivo
[23] = Toxicity in C57BL/6 mouse assessed as effect on globulin level at 50 mg/kg, po administered as 10 consecutive doses measured after 48 hrs; type: organism-based; settings: in vivo
[24] = Toxicity in C57BL/6 mouse assessed as effect on BUN at 200 mg/kg, po administered as single dose measured after 48 hrs; type: organism-based; settings: in vivo
[25] = Toxicity in C57BL/6 mouse assessed as effect on MCH level at 50 mg/kg, po administered as 10 consecutive doses measured after 48 hrs; type: organism-based; settings: in vivo
[26] = Toxicity in C57BL/6 mouse assessed as effect on CPK level at 200 mg/kg, po administered as single dose measured after 48 hrs; type: organism-based; settings: in vivo
[27] = Toxicity in C57BL/6 mouse assessed as effect on glucose level at 200 mg/kg, po administered as single dose measured after 48 hrs; type: organism-based; settings: in vivo
[28] = Toxicity in C57BL/6 mouse assessed as effect on HCT level at 50 mg/kg, po administered as 10 consecutive doses measured after 48 hrs; type: organism-based; settings: in vivo
[29] = Toxicity in C57BL/6 mouse assessed as effect on eosinophil level at 50 mg/kg, po administered as 10 consecutive doses measured after 48 hrs; type: organism-based; settings: in vivo
[30] = Toxicity in C57BL/6 mouse assessed as effect on MCV level at 50 mg/kg, po administered as 10 consecutive doses measured after 48 hrs; type: organism-based; settings: in vivo
[31] = Toxicity in C57BL/6 mouse assessed as effect on sodium level at 50 mg/kg, po administered as 10 consecutive doses measured after 48 hrs; type: organism-based; settings: in vivo
[32] = Toxicity in C57BL/6 mouse assessed as effect on AST level at 50 mg/kg, po administered as 10 consecutive doses measured after 48 hrs; type: organism-based; settings: in vivo
[33] = Toxicity in C57BL/6 mouse assessed as effect on WBC level at 50 mg/kg, po administered as 10 consecutive doses measured after 48 hrs; type: organism-based; settings: in vivo
[34] = Toxicity in C57BL/6 mouse assessed as effect on BUN/creatinine ratio at 50 mg/kg, po administered as 10 consecutive doses measured after 48 hrs; type: organism-based; settings: in vivo
[35] = Toxicity in C57BL/6 mouse assessed as effect on cholesterol level at 50 mg/kg, po administered as 10 consecutive doses measured after 48 hrs; type: organism-based; settings: in vivo
[36] = Toxicity in C57BL/6 mouse assessed as effect on calcium level at 50 mg/kg, po administered as 10 consecutive doses measured after 48 hrs; type: organism-based; settings: in vivo
[37] = Toxicity in C57BL/6 mouse assessed as effect on calcium level at 200 mg/kg, po administered as single dose measured after 48 hrs; type: organism-based; settings: in vivo
[38] = Toxicity in C57BL/6 mouse assessed as effect on alkaline phosphatase level at 200 mg/kg, po administered as single dose measured after 48 hrs; type: organism-based; settings: in vivo
in vivo = settings: C57BL/6, mouse, plasma
[39] = Toxicity in C57BL/6 mouse assessed as effect on ALT level at 50 mg/kg, po administered as 10 consecutive doses measured after 48 hrs; type: organism-based; settings: in vivo
[40] = Toxicity in C57BL/6 mouse assessed as effect on Na/K ratio at 200 mg/kg, po administered as single dose measured after 48 hrs; type: organism-based; settings: in vivo
[41] = Toxicity in C57BL/6 mouse assessed as effect on total bilirubin level at 200 mg/kg, po administered as single dose measured after 48 hrs; type: organism-based; settings: in vivo
[42] = Toxicity in C57BL/6 mouse assessed as effect on phosphorous level at 50 mg/kg, po administered as 10 consecutive doses measured after 48 hrs; type: organism-based; settings: in vivo
[43] = Toxicity in C57BL/6 mouse assessed as effect on BUN/creatinine ratio at 200 mg/kg, po administered as single dose measured after 48 hrs; type: organism-based; settings: in vivo
[44] = Toxicity in po dosed C57BL/6 mouse assessed as maximum tolerated dose administered as single dose measured after 48 hrs; type: organism-based; settings: in vivo
[45] = Toxicity in C57BL/6 mouse assessed as effect on albumin level at 200 mg/kg, po administered as single dose measured after 48 hrs; type: organism-based; settings: in vivo
[46] = Toxicity in C57BL/6 mouse assessed as effect on creatinine level at 200 mg/kg, po administered as single dose measured after 48 hrs; type: organism-based; settings: in vivo
[47] = Toxicity in C57BL/6 mouse assessed as effect on HGB level at 50 mg/kg, po administered as 10 consecutive doses measured after 48 hrs; type: organism-based; settings: in vivo
[48] = Toxicity in C57BL/6 mouse assessed as effect on phosphorous level at 200 mg/kg, po administered as single dose measured after 48 hrs; type: organism-based; settings: in vivo
[49] = Toxicity in C57BL/6 mouse assessed as effect on RBC level at 50 mg/kg, po administered as 10 consecutive doses measured after 48 hrs; type: organism-based; settings: in vivo
[50] = Toxicity in C57BL/6 mouse assessed as effect on MCHC level at 50 mg/kg, po administered as 10 consecutive doses measured after 48 hrs; type: organism-based; settings: in vivo
[51] = Toxicity in C57BL/6 mouse assessed as effect on BUN at 50 mg/kg, po administered as 10 consecutive doses measured after 48 hrs; type: organism-based; settings: in vivo
HCC95 = assay: Inhibition of colony formation in human HCC95 cells at 10 uM measured after 10 days by nitroblue tetrazolium chloride reagent based assay relative to control; settings: HCC95, 240 h
[52] = Toxicity in C57BL/6 mouse assessed as effect on potassium level at 200 mg/kg, po administered as single dose measured after 48 hrs; type: organism-based; settings: in vivo
[53] = Toxicity in C57BL/6 mouse assessed as effect on CPK level at 50 mg/kg, po administered as 10 consecutive doses measured after 48 hrs; type: organism-based; settings: in vivo
[54] = Toxicity in C57BL/6 mouse assessed as effect on A/G ratio at 50 mg/kg, po administered as 10 consecutive doses measured after 48 hrs; type: organism-based; settings: in vivo
[55] = Toxicity in C57BL/6 mouse assessed as effect on AST level at 200 mg/kg, po administered as single dose measured after 48 hrs; type: organism-based; settings: in vivo
[56] = Oral bioavailability in C57BL/6 mouse; type: ADME, organism-based; settings: in vivo; how it was run: as §2
[57] = Toxicity in C57BL/6 mouse assessed as effect on total bilirubin level at 50 mg/kg, po administered as 10 consecutive doses measured after 48 hrs; type: organism-based; settings: in vivo
[58] = Toxicity in C57BL/6 mouse assessed as effect on A/G ratio at 200 mg/kg, po administered as single dose measured after 48 hrs; type: organism-based; settings: in vivo
[59] = Toxicity in C57BL/6 mouse assessed as effect on albumin level at 50 mg/kg, po administered as 10 consecutive doses measured after 48 hrs; type: organism-based; settings: in vivo

CCN1C(=O)[C@@H](NC(=O)c2cccc(C)c2)[C@@H](c2ccc(F)cc2)c2c(C)nn(-c3ccccc3)c21 (relative stereo)
Activity [1]: Non-Toxic
Cmax [2]: 0.36 µM
Activity [3]: Non-Toxic

CCN1C(=O)[C@@H](NC(=O)c2cccc(C(F)(F)F)c2)[C@@H](c2ccc(F)cc2)c2c(C)nn(-c3ccccc3)c21 (relative stereo)
F [4]: 36%
Cmax [2]: 1.15 µM
AUC at 24 h [5]: 23.8 µM·h

CCN1C(=O)[C@@H](NC(=O)c2cccc(C(F)(F)F)c2)[C@@H](c2ccc(F)cc2)c2c(CN)nn(-c3ccccc3)c21 (relative stereo)
Activity [6]: Non-Toxic
Activity [7]: Non-Toxic
Activity [8]: Non-Toxic
Activity [9]: Non-Toxic
Activity [10]: Non-Toxic
Activity [11]: Non-Toxic
Activity [12]: Non-Toxic
Activity [13]: Non-Toxic
Activity [14]: Non-Toxic
Activity [15]: Non-Toxic
Activity [16]: Non-Toxic
Activity [17]: Non-Toxic
Activity [18]: Non-Toxic
Activity [19]: Non-Toxic
Activity [20]: Non-Toxic
Activity [21]: Non-Toxic
MTD at 48 h [22]: 50 mg/kg
Activity [23]: Non-Toxic
Activity [24]: Non-Toxic
Activity [25]: Non-Toxic
Activity [26]: Non-Toxic
Activity [27]: Non-Toxic
Activity [28]: Non-Toxic
Activity [29]: Non-Toxic
Activity [30]: Non-Toxic
Activity [31]: Non-Toxic
Activity [32]: Non-Toxic
Activity [33]: Non-Toxic
Activity [34]: Non-Toxic
Activity [35]: Non-Toxic
Activity [36]: Non-Toxic
Activity [37]: Non-Toxic
Activity [38]: Non-Toxic
clearance (in vivo): 1.2 L/h/kg
Activity [39]: Non-Toxic
Activity [40]: Non-Toxic
Activity [41]: Non-Toxic
Activity [42]: Non-Toxic
Activity [43]: Non-Toxic
MTD at 48 h [44]: 200 mg/kg
Activity [45]: Non-Toxic
Activity [46]: Non-Toxic
Activity [47]: Non-Toxic
Activity [48]: Non-Toxic
Activity [49]: Non-Toxic
Activity [50]: Non-Toxic
Activity [51]: Non-Toxic
inhibition at 10 µM (HCC95): 100%
Activity [52]: Non-Toxic
Cmax [2]: 6 µM
Activity [53]: Non-Toxic
Activity [54]: Non-Toxic
Activity [55]: Non-Toxic
bioavailability [56]: 92%
Activity [57]: Non-Toxic
Activity [58]: Non-Toxic
Activity [59]: Non-Toxic
